MEKK3 PB1 HTS: MEKK3-MEK5 PB1 interaction, increase or decrease. bead-based flow cytometry, Alexa488-MEK5 binding to MEKK3; actives lie on both sides; 0 = blocked by unlabeled MEK5, 100 = vehicle. binding response (% of control), % at 10 µM. actives 1.4% (n = 290,000). AID 1529;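 active = binding response more than 3 SD above or below the average of its plate-row segment, actives on both sides; inconclusive = wells at one plate position flagged as instrument error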;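 note: Alexa488 bead fluorescence after subtracting the streptavidin-only scavenger bead signal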
MEKK2 mut-MEK5: signal of MEK5 binding to mutant human MEKK2 PB1 domain. bead flow cytometry, Alexa488-MEK5 binding to MEKK2 mutant. percent response, % at 10 µM. actives 0.35% (n = 290,000). AID 1530; in the data active = percent response above about 24%, passing the limit was not always enough
UBC13 inh: inhibitors of human UBC13 polyubiquitin chain formation. inhibition, % at 20 µM. TR-FRET. P61088. actives 0.47% (n = 330,000); in the data active = inhibition above about 45%, passing the limit was not always enough; inconclusive = no clear call, values can overlap the other calls
Target sequence (P61088 whole entry, looked up): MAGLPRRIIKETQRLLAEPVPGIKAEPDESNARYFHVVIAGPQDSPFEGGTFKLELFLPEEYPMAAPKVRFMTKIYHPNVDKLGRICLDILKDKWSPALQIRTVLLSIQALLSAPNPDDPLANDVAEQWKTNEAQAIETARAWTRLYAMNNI
MEKK2wt PB1 HTS: raises or lowers MEK5 binding to wildtype human MEKK2 PB1 domain; Q9Y2U5; bead flow cytometry, Alexa488-MEK5 binding to MEKK2 WT; actives lie on both sides; binding response (% of control), % at 10 µM; actives 1.1% (n = 290,000); AID 1531; in the data active = binding response below about 67% or above about 130%; inconclusive = no clear call, values can overlap the other calls; inactive = in between
PREPL inh: inhibits the human prolyl oligopeptidase-like enzyme; Q4J6C6; recombinant PREPL, fluorescence polarization activity-based probe; inhibition, % at 5.96 µM; actives 0.68% (n = 320,000); AID 2751; in the data active = inhibition above about 43%;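 note: 0% = enzyme with DMSO and 100% = wells lacking enzyme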
Apaf-1 inh: blocks human Apaf-1 apoptosome activity; actives 0.71% (n = 330,000); inhibition, % at 20 µM; AID 489030; O14727; reconstituted apoptosome caspase-3 activity, DEVD-Rh110 fluorescence; active = inhibition of at least 40% at 20 µM;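 note: plate controls were DMSO wells for no effect and DEVD-CHO caspase inhibitor wells for full effect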
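Medium: Hepes buffer, pH 7.5 / System: biochemical Apaf-1 apoptosome reconstitution / Measured by: Rh110 fluorescence, excitation 480 nm, emission 540 nm / Times: compound with Apaf-1, dATP, procaspase-3 30 min, then 50 min reaction, room temperature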
An asterisk follows results filed as active; ? = inconclusive; . = no result shown; ! = a repeat was not active; [ ] = another dose, or the depositor's remark. Hits are enriched below; roughly 3.1% of the tested compounds scored in any of these assays.

SMILES | MEKK3 PB1 HTS | MEKK2 mut-MEK5 | UBC13 inh | MEKK2wt PB1 HTS | PREPL inh | Apaf-1 inh
c1ccc(-c2nnc(-c3ccccn3)nc2NC2CCCCC2)cc1 | 107 | 3 | -3 | 104 | 86* | 20
Cc1cc(C)cc(NC(=O)CCn2ccnc2)c1 | 103 | 3 | 1 | 102 | -13 | 1
COC(=O)CCCC1=CC2=CC(=O)C(C)(OC(=O)c3cccs3)C(=O)C2=CN1CCCCO (centres undefined) | 95 | 1 | -70 | 95 | 10 | 38
CCC(C)(C)NC(=O)C1CCN(S(=O)(=O)c2cccs2)CC1 | 93 | 81* | -5 | 296* | . | 5
Cc1ccc(C(=O)N2CCSC2=S)cc1 | 105 | 4 | 3 | -10* | -2 | -1
COc1ccccc1N(C(=O)c1ccco1)C(C(=O)NC1CCCC1)c1ccc(N2CCOCC2)cc1 (centres undefined) | 102 | 2 | 1 | 101 | 9 | -18
COc1ccc(C(=O)Oc2cccc(/C=N/NC(N)=S)c2)cc1 | 101 | -1 | 4 | 101 | 45* | 0
CN(C)CCCN(C(=O)c1cc2cc([N+](=O)[O-])ccc2s1)c1nc2cc3c(cc2s1)OCCO3 | . | . | 73* | . | 29 | 24
CC(C)N1CCc2c(sc(N)c2C#N)C1 | 90 | 23 | -14 | 2.0* | 50* | -1
O=C(CNC(=O)c1cc(Cl)cc([N+](=O)[O-])c1)OCC(=O)N1CCCCC1 | . | . | -4 | . | 25 | 6
Cc1ccc(C=Nc2ccc(N(C)C)cc2)o1 | 97 | 6 | -5 | 100 | 40 | 51*
CC(=O)Nc1ccc(C(=O)COC(=O)CCc2ccccc2)c(F)c1 | . | . | 0 | . | 2 | 0
CC(=O)Nc1ccc(NC2=C(Cl)C(=O)c3ccccc3C2=O)cc1 | 107 | -2 | -68 | 101 | . | 38
COc1ccc2c([N+](=O)[O-])c(Cl)[nH]c2c1 | 92 | 4 | -17 | -6.0* | 0 | 7
CCOc1ccc(/C=C/C2=Cc3c(sc(NC(=O)CSc4n[nH]c(N)n4)c3C#N)C(C)(C)C2)cc1 | 89 | -8 | -24 | 31* | -13 | 5
Cc1oc2c(CN3CCCC3)c(O)ccc2c(=O)c1-c1ccc(Br)cc1 | 98 | 2 | 16 | 99 | -13 | -20
CCOc1ccc(/C=C2\SC(N3CCc4ccccc4C3)=NC2=O)cc1 | 132 | -1 | -2 | 95 | -28 | 7
Cc1cccc(CN2C(=O)/C(=C\c3ccc(C(=O)NCCCN4CCN(C)CC4)cc3)Oc3ccccc32)c1 | 105 | 36* | 68* | 162* | -90 | 53*
CCOCCCN(C)C1CCN(C(=O)c2oc3ccccc3c2NC(=O)c2cccc([N+](=O)[O-])c2)CC1 | 102 | 2 | 5 | 107 | 5 | 6
COc1ccc(Cn2c(SCC#N)nc3ccc(N4CCOCC4)cc3c2=O)cc1 | 104 | 3 | -8 | 102 | 71* | 12
CCN(CC)CCNC(=O)c1[nH]c2ccc(OCc3ccccc3)cc2c1C | 110 | 17 | 32 | 184* | 16 | -7
Cc1cccc(NC(=O)C2CCN(S(C)(=O)=O)CC2)c1C | 104 | 1 | 0 | 101 | 0 | -12
CCC(=O)N1CCN(c2ccc(NC(=S)NC(=O)COc3ccccc3)cc2)CC1 | 103 | 6 | 1 | 105 | 23 | 18
NC(=O)C1CCN(C2=C(Cl)C(=O)c3ccccc3C2=O)CC1 | 98 | -6 | -166 | 95 | 8 | 73*
Cc1ccc(-n2nc3ccc(N)cc3n2)cc1 | 105 | 9 | -13 | 107 | 11 | 82*
SMILES | MEKK3 PB1 HTS | MEKK2 mut-MEK5 | UBC13 inh | MEKK2wt PB1 HTS | PREPL inh | Apaf-1 inh
Cc1ccc(Oc2ccc(C=O)cn2)cc1 | 95 | -7 | -11 | 93 | 20 | -6
NC(=O)CCn1c2ccccc2c2ccccc21 | 76 | -19 | 4 | 70 | -8 | -14
O=C(NCCCN1CCOCC1)C1CC(=O)N(c2ccccc2)C1 (centres undefined) | 100 | 0 | -7 | 105 | 3 | 3
Cc1ccc2[nH]c3c(N4CCc5ccccc5C4)ncnc3c2c1 | 95 | 15 | 5 | 139 | 46* | 16
Cc1ccc(NC(=S)NNC(=O)CSc2nnc(-c3ccc(Cl)cc3)n2C2CCCCC2)cc1 | 89 | 0 | -17 | 95 | 24 | 31
O=C(NCCNC(=O)c1ccccc1F)c1ccco1 | 0.0*[inhibitor] | -25 | -1 | -12*[inhibitor] | 8 | 2
CC1Cc2cc(S(=O)(=O)N3CCC(C(N)=O)CC3)ccc2N1C(=O)C1CC1 (centres undefined) | 2.0*[inhibitor] | -17 | -12 | 0.0*[inhibitor] | 3 | 11
COc1ccc(-c2csc(NC3CCCCC3)n2)c(OC)c1 | 98 | 2 | 1 | -4.0*[inhibitor] | -4 | 14
COC(=O)c1scc(C)c1NC(=O)c1ccccc1F | 98 | 2 | 4 | 97 | -3 | 6
COc1cccc(CNC(=O)CC2C(=O)NCCN2CCCc2ccccc2)c1 (centres undefined) | 108 | 15 | 2 | 129 | 0 | 7
Cc1cc(C)cc(OCC(=O)Nc2ccncc2)c1 | 101 | -1 | -10 | 100 | -3 | 11
CC(=O)CCCCn1cnc2c1c(=O)n(C)c(=O)n2C | 90 | -7 | -1 | -14*! | -6 | 1
O=C(O)CCc1ccc(S(=O)(=O)Nc2ccccc2N2CCCCC2)cc1 | . | . | -17 | . | 17 | 3
COc1cccc(C2C3=C(N=c4s/c(=C\c5cccc(O)c5)c(=O)n42)c2ccccc2CC3)c1OC (centres undefined) | 133* | 1 | -18 | 97 | 4 | 5
O=C(Nc1ccccc1C(=O)NCCCN1CCOCC1)c1ccc(F)cc1 | 1.0*[inhibitor] | -13 | 2 | -2.0*[inhibitor] | -1 | -5
Cc1ccccc1OCC(=O)OCC(=O)c1ccc[nH]1 | . | . | -3 | . | 26 | 1
CC(=O)c1ccc(NC(=S)Nc2cccc3ccccc23)cc1 | 89 | -13 | -12 | 88 | 19 | 45*
CCOc1ccccc1Nc1nc(-c2sc(NC(=O)c3ccccc3)nc2C)cs1 | 104 | 5 | 69* | 113 | 11 | 5
